Data published in ChEMBL document CHEMBL4689842, “EUbOPEN Chemogenomics Library wave 1” (2021).

Test system: Fibroblast
Experiment: Multiplex assay against human fibroblast
Assay type: toxicity, cell-based
Outline: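 Hoechst33342, BioTracker Green Microtubule Cytoskeleton Dye, MitoTracker Red and Annexin V Alexa Fluor 680 were added to live cells at seeding, and imaging on a CQ1 microscope at 37°C and 5% CO2 followed compound addition. Gating by CellPathfinder machine learning separated cells into Hoechst high-intensity objects or normal cells, then normal cells into healthy, pyknosed or fragmented nuclei, then pyknosed cells into mitotic or apoptotic. Per cents of healthy-nucleus cells are reported for the tubulin, mitochondrial-mass and membrane-permeability phenotypes.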

[1] = 12 h, 1 µM, compound concentration 1 uM, replicate 1
[2] = 12 h, 1 µM, compound concentration 1 uM, replicate 2
[3] = 12 h, 10 µM, compound concentration 10 uM, replicate 1
[4] = 12 h, 10 µM, compound concentration 10 uM, replicate 2
[5] = 24 h, 1 µM, compound concentration 1 uM, replicate 1
[6] = 24 h, 1 µM, compound concentration 1 uM, replicate 2
[7] = 24 h, 10 µM, compound concentration 10 uM, replicate 1
[8] = 24 h, 10 µM, compound concentration 10 uM, replicate 2
[9] = 48 h, 1 µM, compound concentration 1 uM, replicate 1
[10] = 48 h, 1 µM, compound concentration 1 uM, replicate 2
[11] = 48 h, 10 µM, compound concentration 10 uM, replicate 1
[12] = 48 h, 10 µM, compound concentration 10 uM, replicate 2

## COC(=O)C1=C(C)NC(C)=C(C(=O)OCCCN2CCC(c3ccccc3)(c3ccccc3)CC2)[C@H]1c1cccc([N+](=O)[O-])c1 [NIGULDIPINE]
[1]
  Population Apoptotic (%): 65%
  Population Fragmented Nuclei (%): 17%
  Population Healthy Nuclei (%): 45%
  Population Hoechst High Intensity Objects (%): 12%
  Population Membrane Permeable-Phenotype (%): 2%
  Population Mitochondria Different-Phenotype (%): 85%
  Population Mitotic Cells (%): 34%
  Population Normal (%): 87%
  Population Pyknosed Nuclei (%): 36%
  Population Tubulin-Different-Phenotype (%): 100%
  Total Cell Count: 99
[2]
  Population Apoptotic (%): 91%
  Population Fragmented Nuclei (%): 6%
  Population Healthy Nuclei (%): 78%
  Population Hoechst High Intensity Objects (%): 9%
  Population Membrane Permeable-Phenotype (%): 66%
  Population Mitochondria Different-Phenotype (%): 100%
  Population Mitotic Cells (%): 8%
  Population Normal (%): 90%
  Population Pyknosed Nuclei (%): 15%
  Total Cell Count: 945
[3]
  Population Apoptotic (%): 65%
  Population Fragmented Nuclei (%): 19%
  Population Healthy Nuclei (%): 10%
  Population Hoechst High Intensity Objects (%): 16%
  Population Membrane Permeable-Phenotype (%): 63%
  Population Mitochondria Different-Phenotype (%): 18%
  Population Mitotic Cells (%): 34%
  Population Normal (%): 83%
  Population Pyknosed Nuclei (%): 69%
  Population Tubulin-Different-Phenotype (%): 72%
  Total Cell Count: 124
[4]
  Population Apoptotic (%): 76%
  Population Fragmented Nuclei (%): 67%
  Population Healthy Nuclei (%): 3%
  Population Hoechst High Intensity Objects (%): 12%
  Population Membrane Permeable-Phenotype (%): 100%
  Population Mitochondria Different-Phenotype (%): 50%
  Population Mitotic Cells (%): 23%
  Population Normal (%): 87%
  Population Pyknosed Nuclei (%): 29%
  Population Tubulin-Different-Phenotype (%): 100%
  Total Cell Count: 87
[5]
  Population Apoptotic (%): 76%
  Population Fragmented Nuclei (%): 25%
  Population Healthy Nuclei (%): 53%
  Population Hoechst High Intensity Objects (%): 13%
  Population Membrane Permeable-Phenotype (%): 7%
  Population Mitochondria Different-Phenotype (%): 85%
  Population Mitotic Cells (%): 23%
  Population Normal (%): 86%
  Population Pyknosed Nuclei (%): 20%
  Population Tubulin-Different-Phenotype (%): 90%
  Total Cell Count: 117
[6]
  Population Apoptotic (%): 77%
  Population Fragmented Nuclei (%): 7%
  Population Healthy Nuclei (%): 65%
  Population Hoechst High Intensity Objects (%): 5%
  Population Membrane Permeable-Phenotype (%): 96%
  Population Mitochondria Different-Phenotype (%): 100%
  Population Mitotic Cells (%): 22%
  Population Normal (%): 94%
  Population Pyknosed Nuclei (%): 27%
  Population Tubulin-Different-Phenotype (%): 100%
  Total Cell Count: 948
[7]
  Population Apoptotic (%): 79%
  Population Fragmented Nuclei (%): 29%
  Population Healthy Nuclei (%): 10%
  Population Hoechst High Intensity Objects (%): 22%
  Population Membrane Permeable-Phenotype (%): 27%
  Population Mitochondria Different-Phenotype (%): 27%
  Population Mitotic Cells (%): 20%
  Population Normal (%): 77%
  Population Pyknosed Nuclei (%): 59%
  Population Tubulin-Different-Phenotype (%): 54%
  Total Cell Count: 135
[8]
  Population Apoptotic (%): 100%
  Population Fragmented Nuclei (%): 40%
  Population Healthy Nuclei (%): 25%
  Population Hoechst High Intensity Objects (%): 11%
  Population Membrane Permeable-Phenotype (%): 100%
  Population Mitochondria Different-Phenotype (%): 100%
  Population Mitotic Cells (%): 0%
  Population Normal (%): 88%
  Population Pyknosed Nuclei (%): 33%
  Population Tubulin-Different-Phenotype (%): 100%
  Total Cell Count: 85
[9]
  Population Apoptotic (%): 80%
  Population Fragmented Nuclei (%): 47%
  Population Healthy Nuclei (%): 44%
  Population Hoechst High Intensity Objects (%): 11%
  Population Membrane Permeable-Phenotype (%): 1%
  Population Mitochondria Different-Phenotype (%): 70%
  Population Mitotic Cells (%): 20%
  Population Normal (%): 88%
  Population Pyknosed Nuclei (%): 7%
  Population Tubulin-Different-Phenotype (%): 80%
  Total Cell Count: 143
[10]
  Population Apoptotic (%): 0%
  Population Fragmented Nuclei (%): 61%
  Population Healthy Nuclei (%): 38%
  Population Hoechst High Intensity Objects (%): 21%
  Population Membrane Permeable-Phenotype (%): 0%
  Population Mitochondria Different-Phenotype (%): 71%
  Population Mitotic Cells (%): 0%
  Population Normal (%): 78%
  Population Pyknosed Nuclei (%): 0%
  Population Tubulin-Different-Phenotype (%): 86%
  Total Cell Count: 126
[11]
  Population Apoptotic (%): 82%
  Population Fragmented Nuclei (%): 48%
  Population Healthy Nuclei (%): 22%
  Population Hoechst High Intensity Objects (%): 28%
  Population Membrane Permeable-Phenotype (%): 31%
  Population Mitochondria Different-Phenotype (%): 22%
  Population Mitotic Cells (%): 17%
  Population Normal (%): 71%
  Population Pyknosed Nuclei (%): 29%
  Population Tubulin-Different-Phenotype (%): 27%
  Total Cell Count: 138
[12]
  Population Apoptotic (%): 90%
  Population Fragmented Nuclei (%): 68%
  Population Healthy Nuclei (%): 17%
  Population Hoechst High Intensity Objects (%): 31%
  Population Membrane Permeable-Phenotype (%): 57%
  Population Mitochondria Different-Phenotype (%): 64%
  Population Mitotic Cells (%): 9%
  Population Normal (%): 68%
  Population Pyknosed Nuclei (%): 13%
  Population Tubulin-Different-Phenotype (%): 21%
  Total Cell Count: 115
